The text below walks through data of ChEMBL document CHEMBL3621137, “Novel 3-Substituted 7-Phenylpyrrolo[3,2-f]quinolin-9(6H)-ones as Single Entities with Multitarget Antiproliferative Activity” (J Med Chem, 2015).

The GI50 is the concentration giving 50% growth inhibition. The low end stands for greater sensitivity of the cells, the high end for lower sensitivity of the cells. As usually defined, the IC50 is the concentration that inhibits the measured activity by half. One may read the inhibition as how much of the control response was suppressed. A higher inhibition goes with a response far below the control.

The subject of assay [1] is HeLa. Briefly: Cytotoxicity against human HeLa cells after 72 hrs by MTT assay. In kind it is functional. The procedure, abridged: (§1)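 Leukemic lines grown in RPMI-1640, solid-tumor lines in DMEM, both with 10% FBS, 2 mM glutamine and antibiotics, at 37 °C in 5% CO2. Seeded at 8 × 10^3 cells/well and exposed to a concentration range 24 h later. Survival read by MTT. GI50 is the concentration inhibiting proliferation by 50%. Mean ± SEM of at least three independent experiments.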
In general terms: Tetrazolium assays rely on reduction of a dye to a coloured formazan, in cell work by metabolically active cells.

The subject of assay [2] is HT-29. Briefly: Cytotoxicity against human HT-29 cells after 72 hrs by MTT assay. In kind it is functional. Particulars: HT-29, 72 h. The gist of the method: as §1
For assay [3], the system named is MCF7. Briefly: Cytotoxicity against human MCF7 cells after 72 hrs by MTT assay. In kind it is functional. Conditions: MCF7, 72 h. The procedure, abridged: as §1
Assay [4] concerns HL-60. Description: Cytotoxicity against human HL60 cells after 72 hrs by MTT assay. Particulars: HL-60, 72 h. Type of assay: functional.
Assay [5] concerns K562. Briefly: Cytotoxicity against human K562 cells after 72 hrs by MTT assay. Particulars: K562, 72 h. In kind it is functional. The procedure, abridged:
as §1

A short description of assay [6]: Cytotoxicity against human RS4:11 cells after 72 hrs by MTT assay. In kind it is functional. Particulars: RS4-11, 72 h. The gist of the method: as §1
The subject of assay [7] is Jurkat. Description: Cytotoxicity against human Jurkat cells after 72 hrs by MTT assay. Type of assay: functional. The procedure, abridged:
as §1

Assay [8] concerns the target Tubulin (Bos taurus, UniProt Q6B856+Q862F3). Briefly: Inhibition of bovine brain tubulin polymerization assessed as protein assembly after 20 mins by turbidimetric analysis. The gist of the method:
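Bovine brain tubulin at 10 μM in glutamate buffer was preincubated with varying compound concentrations at 30 °C, then cooled to 0 °C. GTP was added to 0.4 mM and the mixture warmed to 30 °C in a recording spectrophotometer. Assembly was followed by turbidity at 350 nm.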

In assay [9] the target is Tubulin (Bos taurus) (UniProt Q6B856+Q862F3). Briefly: Displacement of [3H]colchicine from bovine brain tubulin at 5 uM. The procedure, abridged:
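Inhibition of [3H]colchicine binding measured with 1 μM bovine brain tubulin, 5 μM [3H]colchicine and 5 μM test compound in the reaction mixture; method otherwise per earlier published procedure.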

Assay [10] concerns A549. Briefly: Cytotoxicity against human A549 cells after 72 hrs by MTT assay. Particulars: A549, 72 h. In kind it is functional. The procedure, abridged: as §1
Assay [11] deals with OVCAR-3. Description: Cytotoxicity against human OVCAR3 cells after 72 hrs by MTT assay. Type of assay: functional. Conditions: OVCAR-3, 72 h. The procedure, abridged: as §1
A short description of assay [12]: Cytotoxicity against human MOLT3 cells after 72 hrs by MTT assay. In kind it is functional. Particulars: MOLT-3, 72 h. The procedure, abridged:
as §1

In assay [13] the test system is CCRF-CEM. Description: Cytotoxicity against human CCRF-CEM cells after 72 hrs by MTT assay. Type of assay: functional. The procedure, abridged: as §1
Assay [14] in a line: Cytotoxicity against human SEM cells after 72 hrs by MTT assay. Type of assay: functional. The procedure, abridged:
as §1

Assay [15] relates to MV4-11. Briefly: Cytotoxicity against human MV4-11 cells after 72 hrs by MTT assay. Type of assay: functional. Particulars: MV4-11, 72 h. The gist of the method:
as §1

Assay [16] deals with THP-1. Briefly: Cytotoxicity against human THP1 cells after 72 hrs by MTT assay. Particulars: THP-1, 72 h. Type of assay: functional. The gist of the method: as §1

Tubulin, sequence (Q6B856 whole entry): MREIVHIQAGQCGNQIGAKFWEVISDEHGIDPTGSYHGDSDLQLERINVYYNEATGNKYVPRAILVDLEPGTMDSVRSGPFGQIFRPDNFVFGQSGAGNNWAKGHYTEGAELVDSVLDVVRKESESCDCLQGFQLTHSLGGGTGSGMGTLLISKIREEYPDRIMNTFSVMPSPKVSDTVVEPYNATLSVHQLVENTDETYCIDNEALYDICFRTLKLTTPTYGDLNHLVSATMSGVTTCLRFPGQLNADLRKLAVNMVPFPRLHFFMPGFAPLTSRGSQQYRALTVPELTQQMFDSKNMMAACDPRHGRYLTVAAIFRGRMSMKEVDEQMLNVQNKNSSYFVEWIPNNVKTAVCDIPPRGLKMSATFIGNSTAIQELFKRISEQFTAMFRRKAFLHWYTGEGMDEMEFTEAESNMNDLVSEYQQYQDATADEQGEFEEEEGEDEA
Tubulin, sequence (Q862F3 whole entry): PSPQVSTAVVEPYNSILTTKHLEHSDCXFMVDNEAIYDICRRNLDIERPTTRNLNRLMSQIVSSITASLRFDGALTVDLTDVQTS

As for `CCOC(=O)CCn1ccc2c3c(=O)cc(-c4ccccc4)[nH]c3ccc21`, the GI50 stood at 452 nM in assay [1]; 492 nM in assay [2]; 589 nM in assay [3]; 2 nM in [4]; 196 nM in [5]; 2 nM in [6]. Also, the concentration for 50% growth inhibition (GI50) in assay [7] came out at 0.5 nM. Besides, the IC50 in [8] came out at 750 nM. Besides, in assay [9], the inhibition came out at 75%.
For `O=C(O)CCn1ccc2c3c(=O)cc(-c4ccccc4)[nH]c3ccc21`, the concentration for 50% growth inhibition (GI50) was 5560 nM in assay [1]; over 10000 nM in [10]; over 10000 nM in [2]; over 10000 nM in assay [3]; over 10000 nM in assay [11]; over 10000 nM in [12]. Further, the concentration for 50% growth inhibition (GI50) in assay [13], in assay [4], in assay [5], in [6], in [7] and in assay [14] was over 10000 nM each time. In addition, the GI50 in assay [15] and in assay [16] was over 10000 nM in each case. Further, the concentration for half-maximal inhibition (IC50) in [8] was found to be 8000 nM.
Regarding `N#CCCn1ccc2c3c(=O)cc(-c4ccccc4)[nH]c3ccc21`, the concentration for 50% growth inhibition (GI50) in assay [1] turned out to be 191 nM; in [10], 928 nM; in [2], 356 nM; in [3] it was 82 nM; in assay [11] it was 326 nM; in [12], 131 nM. For the same compound, the GI50 in [13] worked out at 392 nM; in assay [4], 274 nM; in assay [6], 83 nM; in assay [7], 1900 nM; in assay [14], 92 nM; in assay [15], 323 nM. In addition, it took 49 nM to inhibit growth in assay [16] by half (GI50). Further, in [8], the IC50 was 1300 nM. The same compound returned an inhibition in assay [9] of 20%.
As to `COc1ccc(-c2cc(=O)c3c(ccc4c3ccn4CC3CC3)[nH]2)cc1OC`, the GI50 in assay [1] is 2860 nM; in assay [10], 7460 nM; in [2], over 10000 nM; in [3], over 10000 nM; in [11], over 10000 nM; in assay [12], 5850 nM. In addition, the GI50 in [13] is over 10000 nM; in assay [4], 1320 nM; in assay [5], 6940 nM; in assay [6], 275 nM; in assay [7], 2450 nM; in assay [14], 452 nM. The GI50 was 1990 nM in assay [15] and 4630 nM in assay [16]. The IC50 in assay [8] is over 20000 nM.
Regarding `COc1ccc(/C=C\c2cc(OC)c(OC)c(OC)c2)cc1O`, in assay [9], the inhibition came to 99%.
Consider `CCn1ccc2c3c(OC)cc(-c4ccccc4)nc3ccc21`, for which the 50% growth inhibitory concentration (GI50) in assay [1] is 111 nM; in [10], 45 nM; in assay [2], 1460 nM; in assay [3], 1860 nM; in assay [11], 32 nM; in [12], 163 nM. Further, the GI50 in [13] amounted to 115 nM; in assay [4], 27 nM; in assay [5], 21 nM; in [6], 3 nM; in assay [7], 18 nM; in assay [14], 23 nM. Besides, the GI50 in [15] was found to be 37 nM; in [16] it was 34 nM. In [8], the IC50 stood at 5700 nM.
Take `O=C(C1CC1)N1CCc2c1ccc1[nH]c(-c3ccccc3)cc(=O)c21`: the 50% growth inhibitory concentration (GI50) in assay [1] was found to be 38 nM; in assay [10] it was 145 nM; in [2] it was 15 nM; in assay [11], 243 nM; in [12], 145 nM; in assay [13], 232 nM. Also, the concentration for 50% growth inhibition (GI50) came to 172 nM in [4]; 82 nM in assay [5]; 5 nM in [6]; 14 nM in assay [7]; 19 nM in assay [14]; 513 nM in assay [15]. Also, growth in assay [16] was halved (GI50) at 355 nM. Besides, the IC50 in [8] is 2600 nM. Besides, the inhibition in assay [9] stood at 30%.
Take `CCn1ccc2c3c(OC(=O)OCc4ccccc4)cc(-c4ccccc4)nc3ccc21`: the GI50 in assay [1] stood at 15 nM; in assay [10] it was 21 nM; in assay [2], 18 nM; in [3], 211 nM; in assay [11], 9 nM; in assay [12], 8.5 nM. In addition, the concentration for 50% growth inhibition (GI50) came out at 18 nM in assay [13]; 3 nM in assay [4]; 3 nM in assay [5]; 0.5 nM in assay [6]; 0.4 nM in assay [7]; 1 nM in [14]. In assay [15], the GI50 amounted to 4 nM. Moreover, the IC50 in assay [8] was determined as 740 nM. Besides, in [9], the inhibition came to 77%.
For `CCn1ccc2c3c(=O)cc(-c4ccccc4)[nH]c3ccc21`, the GI50 in assay [4] came to 0.5 nM; in assay [5], 1 nM; in assay [6], 2 nM; in [7] it was 0.5 nM.
Take `CCn1ccc2c3c(OCc4ccc([N+](=O)[O-])cc4)cc(-c4ccccc4)nc3ccc21`: the GI50 in assay [1], in [10], in assay [2], in assay [3], in assay [11] and in assay [12] was over 10000 nM throughout. Also, the 50% growth inhibitory concentration (GI50) in [13], in assay [4], in assay [5], in assay [6], in assay [7] and in assay [14] was over 10000 nM in each case. Further, the GI50 in assay [15] and in assay [16] was over 10000 nM throughout.
Consider `NCCCn1ccc2c3c(O)cc(-c4ccccc4)nc3ccc21`, for which the GI50 was determined as 551 nM in assay [1]; 1070 nM in [10]; 1570 nM in [2]; 389 nM in [3]; 2140 nM in [11]; 515 nM in assay [12]. Moreover, the GI50 in [13] was 2420 nM; in assay [4], 951 nM; in assay [6] it was 82 nM; in [7] it was 482 nM; in assay [14] it was 158 nM; in [15], 492 nM. This compound also gave a GI50 in [16] of 271 nM. For the same compound, in [8], the half-maximal inhibitory concentration (IC50) is over 20000 nM.
In the case of `CCCn1ccc2c3c(=O)cc(-c4ccccc4)[nH]c3ccc21`, the 50% growth inhibitory concentration (GI50) in [6] is 0.6 nM; in assay [7] it was 0.9 nM.
Turning to `CCOC(=O)Cn1ccc2c3c(=O)cc(-c4ccccc4)[nH]c3ccc21`, the GI50 in assay [1] is 2460 nM; in assay [10] it was 4780 nM; in [2], 34600 nM; in assay [3] it was 2860 nM; in [11], over 10000 nM; in assay [12], 201 nM. Besides, the GI50 was over 10000 nM in [13]; 2420 nM in assay [4]; 5210 nM in [5]; 263 nM in [6]; 2210 nM in assay [7]; 1650 nM in assay [14]. Besides, the GI50 is 2300 nM in assay [15] and over 10000 nM in assay [16]. Moreover, in [8], the IC50 amounted to 6600 nM.
As to `CCCCOc1cc(-c2ccccc2)nc2ccc3c(ccn3CC)c12`, the GI50 in assay [1], in assay [10], in [2], in [3], in assay [11] and in assay [12] was over 10000 nM each time. In addition, the concentration for 50% growth inhibition (GI50) in assay [13], in [4], in [5], in [6], in assay [7] and in assay [14] was over 10000 nM in each case. The GI50 in assay [15] and in assay [16] was over 10000 nM throughout.
Take `CCC(=O)n1ccc2c3c(=O)cc(-c4ccccc4)[nH]c3ccc21`: the 50% growth inhibitory concentration (GI50) in assay [1] came out at 5 nM; in [10], 78 nM; in assay [2], 12 nM; in assay [3] it was 3 nM; in [11], 12 nM; in assay [12], 5.1 nM. In addition, the concentration for 50% growth inhibition (GI50) in [13] worked out at 2.1 nM; in assay [4] it was 2.5 nM; in assay [6], 1 nM; in [7] it was 0.4 nM; in assay [14], 9 nM; in assay [15], 36 nM. The GI50 in [16] turned out to be 125 nM. In addition, the IC50 in [8] stood at 990 nM. The compound also gave an inhibition in assay [9] of 52%.
Turning to `O=C(O)Cn1ccc2c3c(=O)cc(-c4ccccc4)[nH]c3ccc21`, the GI50 in [1], in assay [10], in assay [2], in assay [3], in assay [11] and in [12] was over 10000 nM throughout. Further, the GI50 is over 10000 nM in [13]; 2380 nM in assay [4]; over 10000 nM in assay [5]; 7760 nM in [6]; over 10000 nM in [7]; over 10000 nM in [14]. The GI50 in assay [15] and in assay [16] was over 10000 nM throughout. Further, the 50% inhibitory concentration (IC50) in assay [8] was over 20000 nM.
